Type in all cases: functional
Assay [1] concerns Trichoderma koningii. In words: Antifungal activity against Trichoderma koningii assessed as radial growth at 7% after 24 hrs by poison food technique of Flack relative to control. In a few lines:
(§1)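 Acetone stock added to molten sterilized PDA to final 0.5–7%, plated in 90 mm dishes with compound-free plates as control. Each plate was inoculated with a 9 mm disc from a 4-day-old culture, incubated at 25 ± 1 °C, and colony diameter measured at 24 h intervals. % inhibition = (control − treatment)/control × 100; three replicates averaged.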

Assay [2] concerns Trichoderma hamatum. In words: Antifungal activity against Trichoderma hamatum assessed as radial growth at 5% after 72 hrs by poison food technique of Flack relative to control. In a few lines: as §1
Assay [3] relates to Aspergillus niger. In words: Antifungal activity against Aspergillus niger assessed as radial growth at 5% after 24 hrs by poison food technique of Flack. A digest of the protocol:
(§2)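 Poisoned-food assay on potato dextrose agar. Compound stock in acetone was added to molten sterilized PDA to a final 0.5, 1, 3, 5 or 7%, then 20 mL was poured per 90 mm plate. Each plate was inoculated with a 9 mm mycelial disc from a 4-day-old pure culture and incubated at 25 ± 1 °C. Colony diameter (mm) was read every 24 h; mean of three replicates.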

Assay [4] has as its system Trichoderma koningii. In words: Antifungal activity against Trichoderma koningii assessed as radial growth at 0.5% after 48 hrs by poison food technique of Flack relative to control. In a few lines: as §1
Assay [5] deals with Aspergillus niger. Nature of the assay: Growth promotion of Aspergillus niger assessed as radial growth at 0.5% after 72 hrs by poison food technique of Flack relative to control. A digest of the protocol:
(§3)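 Growth increase in poisoned PDA plates (acetone stock, final 0.5 or 1%) against untreated control plates. Inoculum was a 9 mm mycelial disc from a 4-day-old culture, incubated at 25 ± 1 °C, with colony diameter read every 24 h. Where treated growth exceeded control, percentage increase over control was recorded; average of three replicates.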

Assay [6] relates to Aspergillus niger. Nature of the assay: Growth promotion of Aspergillus niger assessed as radial growth at 0.5% after 48 hrs by poison food technique of Flack relative to control. In a few lines: as §3
For assay [7], the system named is Trichoderma koningii. In words: Growth promotion of Trichoderma koningii assessed as radial growth at 1% after 48 hrs by poison food technique of Flack relative to control.
Assay [8] concerns Trichoderma koningii. Nature of the assay: Growth promotion of Trichoderma koningii assessed as radial growth at 0.5% after 24 hrs by poison food technique of Flack relative to control.
The subject of assay [9] is Trichoderma hamatum. Nature of the assay: Antifungal activity against Trichoderma hamatum assessed as radial growth at 5% after 48 hrs by poison food technique of Flack. A digest of the protocol: (§4)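 Poisoned-food method: acetone stock mixed into molten sterilized potato dextrose agar to final 0.5, 1, 3, 5 or 7%, poured into 90 mm plates. Plates were inoculated with a 9 mm mycelial disc from a 4-day-old pure culture and incubated at 25 ± 1 °C. Colony diameter (mm) was read every 24 h; mean of three replicates.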

Assay [10] relates to Aspergillus niger. In words: Antifungal activity against Aspergillus niger assessed as radial growth at 5% after 48 hrs by poison food technique of Flack. A digest of the protocol:
as §2

Assay [11] has as its system Trichoderma koningii. Nature of the assay: Growth promotion of Trichoderma koningii assessed as radial growth at 0.5% after 72 hrs by poison food technique of Flack relative to control.
Assay [12] deals with Trichoderma koningii. In words: Antifungal activity against Trichoderma koningii assessed as radial growth at 7% after 24 hrs by poison food technique of Flack. In a few lines:
as §4

Assay [13] relates to Trichoderma hamatum. In words: Antifungal activity against Trichoderma hamatum assessed as radial growth at 7% after 48 hrs by poison food technique of Flack relative to control. A digest of the protocol: as §1
In assay [14] the test system is Aspergillus niger. Nature of the assay: Growth promotion of Aspergillus niger assessed as radial growth at 1% after 48 hrs by poison food technique of Flack relative to control. A digest of the protocol: as §3
In assay [15] the test system is Trichoderma koningii. Nature of the assay: Growth promotion of Trichoderma koningii assessed as radial growth at 0.5% after 48 hrs by poison food technique of Flack relative to control.
The subject of assay [16] is Aspergillus niger. In words: Antifungal activity against Aspergillus niger assessed as radial growth at 7% after 24 hrs by poison food technique of Flack. In a few lines: as §2
For assay [17], the system named is Aspergillus niger. In words: Antifungal activity against Aspergillus niger assessed as radial growth at 7% after 48 hrs by poison food technique of Flack. A digest of the protocol:
as §2

Assay [18] concerns Aspergillus niger. In words: Growth promotion of Aspergillus niger assessed as radial growth at 1% after 72 hrs by poison food technique of Flack relative to control. In a few lines: as §3
For assay [19], the system named is Aspergillus niger. Nature of the assay: Growth promotion of Aspergillus niger assessed as radial growth at 0.5% after 24 hrs by poison food technique of Flack relative to control. In a few lines:
as §3

Assay [20] deals with Aspergillus niger. In words: Antifungal activity against Aspergillus niger assessed as radial growth at 7% after 72 hrs by poison food technique of Flack. A digest of the protocol: as §2
Assay [21] relates to Trichoderma koningii. In words: Growth promotion of Trichoderma koningii assessed as radial growth at 1% after 72 hrs by poison food technique of Flack relative to control.
In assay [22] the test system is Trichoderma hamatum. Nature of the assay: Antifungal activity against Trichoderma hamatum assessed as radial growth at 7% after 48 hrs by poison food technique of Flack. A digest of the protocol: as §4
Assay [23] relates to Trichoderma hamatum. In words: Antifungal activity against Trichoderma hamatum assessed as radial growth at 5% after 24 hrs by poison food technique of Flack. A digest of the protocol: as §4
Assay [24] relates to Trichoderma koningii. Nature of the assay: Antifungal activity against Trichoderma koningii assessed as radial growth at 5% after 24 hrs by poison food technique of Flack. In a few lines: as §4
The test system of assay [25] is Trichoderma hamatum. In words: Growth promotion of Trichoderma hamatum assessed as radial growth at 0.5% after 72 hrs by poison food technique of Flack relative to control.
Assay [26] concerns Aspergillus niger. In words: Antifungal activity against Aspergillus niger assessed as radial growth at 3% after 24 hrs by poison food technique of Flack. A digest of the protocol:
as §2

Assay [27] deals with Trichoderma hamatum. In words: Growth promotion of Trichoderma hamatum assessed as radial growth at 0.5% after 48 hrs by poison food technique of Flack relative to control.
For assay [28], the system named is Trichoderma hamatum. Nature of the assay: Growth promotion of Trichoderma hamatum assessed as radial growth at 1% after 24 hrs by poison food technique of Flack relative to control.
Assay [29] has as its system Trichoderma hamatum. Nature of the assay: Growth promotion of Trichoderma hamatum assessed as radial growth at 1% after 48 hrs by poison food technique of Flack relative to control.
Assay [30] has as its system Trichoderma hamatum. Nature of the assay: Growth promotion of Trichoderma hamatum assessed as radial growth at 0.5% after 24 hrs by poison food technique of Flack relative to control. In a few lines:
as §3

The subject of assay [31] is Trichoderma koningii. Nature of the assay: Antifungal activity against Trichoderma koningii assessed as radial growth at 3% after 24 hrs by poison food technique of Flack. A digest of the protocol:
as §4

The subject of assay [32] is Trichoderma koningii. Nature of the assay: Antifungal activity against Trichoderma koningii assessed as radial growth at 7% after 48 hrs by poison food technique of Flack. In a few lines:
as §4

For assay [33], the system named is Trichoderma koningii. Nature of the assay: Antifungal activity against Trichoderma koningii assessed as radial growth at 5% after 48 hrs by poison food technique of Flack. A digest of the protocol: as §4
Assay [34] concerns Trichoderma hamatum. Nature of the assay: Antifungal activity against Trichoderma hamatum assessed as radial growth at 7% after 72 hrs by poison food technique of Flack. In a few lines:
as §4

For assay [35], the system named is Trichoderma koningii. Nature of the assay: Growth promotion of Trichoderma koningii assessed as radial growth at 1% after 24 hrs by poison food technique of Flack relative to control.
For assay [36], the system named is Aspergillus niger. In words: Growth promotion of Aspergillus niger assessed as radial growth at 1% after 24 hrs by poison food technique of Flack relative to control. In a few lines: as §3

Calls of active or inactive are those of the source. The rule behind the calls is not given here.

Consider `CCOC(=O)C1=C(C)NC(=S)NC1c1ccc(N(C)C)cc1` (configuration not stated), for which the “inhibition (INH)” value in assay [1] is 100%; in [2], 96.68%; in assay [4], 0%; in [13] it was 100%. For the same molecule, the outcome in [3], in assay [9], in [10], in assay [12], in assay [16] and in assay [17] was Active. For the same molecule, the result in assay [20], in assay [22] and in [23] was Active. The Activity in [5] is 100%; in assay [6] it was 103.2%; in assay [7] it was 18.21%; in assay [8], 15.38%; in assay [11], 2.7%; in [14], 86.6%. Moreover, the Activity in [15] is 18.75%; in assay [18], 92.07%; in assay [19] it was 60%; in assay [21] it was 1.35%.
Take `CCOC(=O)C1=C(C)NC(=S)NC1c1ccccc1O` (configuration not stated): the “inhibition (INH)” value turned out to be 100% in [1], 97.52% in assay [2], 0% in [4] and 100% in [13]. Also, the result in assay [24], in assay [9], in assay [12], in assay [22] and in [23] was Active. The Activity in assay [5] is on record as 93.61%; in assay [6], 129.68%; in assay [7], 113.53%; in [8], 19.71%; in assay [11], 1.25%; in assay [25], 0.42%. Moreover, the Activity in assay [14] was 94.34%; in [15] it was 53.12%; in assay [18] it was 104.34%; in assay [19], 90.09%.
For `CCOC(=O)C1=C(C)NC(=O)NC1c1ccc(N(C)C)cc1` (configuration not stated), the “inhibition (INH)” value was 100% in assay [1], 86.83% in assay [2], 9.67% in assay [4] and 96.38% in assay [13]. The outcome in assay [3], in [24], in assay [26], in [12], in assay [16] and in [17] was Active. The result in assay [20] was Active. In addition, the Activity in [27] turned out to be 3.3%; in assay [28], 3.15%; in [29] it was 1.5%; in [30], 8.97%.
As for `CCOC(=O)C1=C(C)NC(=O)NC1c1ccccc1` (configuration not stated), the “inhibition (INH)” value stood at 100% in assay [1], 93.2% in assay [2], 18.25% in [4] and 100% in [13]. Also, the outcome in [24], in assay [31], in assay [32], in [12], in assay [16] and in [33] was Active. For the same molecule, the outcome in assay [22], in [34] and in assay [23] was Active. The Activity was 27.63% in assay [5]; 64.39% in [6]; 13.37% in assay [14]; 7.76% in assay [18]; 19.44% in assay [19].
Take `CCOC(=O)C1=C(C)NC(=S)NC1c1ccccc1` (configuration not stated): the “inhibition (INH)” value in [1] was determined as 91.34%; in [2], 94.96%; in assay [4] it was 0%; in [13] it was 100%. Besides, the Activity in [35] is given as 26.94%; in [5], 106.06%; in [6], 96.9%; in assay [7], 3.92%; in assay [8], 36.06%; in [11] it was 2.97%. The Activity in assay [14] came to 50%; in assay [15], 16.26%; in assay [18], 75.75%; in assay [19] it was 133%; in assay [21], 2.97%. In addition, the result in assay [16], in assay [17], in assay [20] and in assay [22] was Active.
`CCOC(=O)C1=C(C)NC(=O)NC1c1ccccc1O` (configuration not stated): the “inhibition (INH)” value in [1] is listed as 100%; in assay [2], 95.07%; in [4] it was 0%; in assay [13] it was 100%. In addition, the Activity in assay [35] is given as 5.79%; in assay [27], 19.53%; in [8], 6.49%; in assay [11] it was 6.37%; in [25], 4.07%; in assay [15] it was 11.97%. The Activity in assay [19] was 3.2%; in assay [30], 5.68%; in [36], 7.4%. The outcome in [32], in [12], in assay [16], in assay [17] and in assay [22] was Active.

The record behind these values is ChEMBL document CHEMBL1152173, “Synthesis and in vitro evaluation of the antifungal activities of dihydropyrimidinones” (2008).
